Experimental data reported in ChEMBL document CHEMBL1141081, “Discovery and characterization of aminopiperidinecoumarin melanin concentrating hormone receptor 1 antagonists” (J Med Chem, 2005).
Values joined by “and” are separate entries in the source; they are usually repeats but may differ in a detail not shown here. Equal values may be shown once. One block for each compound: values may come before it.

Key:
[1] = target: T1, Melanin-concentrating hormone receptor 1 (Homo sapiens, UniProt Q99705); assay: Inhibition of melanin concentrating hormone receptor 1 mediated [Ca2+] release in IMR-32 cells in Ca+2 release cell assay; format: functional, cell-based
[2] = target: T1, Melanin-concentrating hormone receptor 1; assay: Inhibitory concentration aganist melanin concentrating hormone receptor 1 expressed in IMR-32 cells using [125I]MCH; format: cell-based
[3] = Brain area under concentration curve after oral administration in diet-induced obese mouse at a dose of 10 mg/kg for 0-24 hr period, n=3; format: ADME, organism-based; design: time < 24 hr, dose 10 mg/kg, route oral; conditions: in vivo
Procedure, shortened: (§1)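 Diet-induced obese mice were given a single oral dose of 10 mg/kg. Plasma and brain were sampled over 24 h. […] Values are mean ± SEM, n = 3.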

[4] = Plasma area under concentration curve after oral administration in diet-induced obese mouse at a dose of 10 mg/kg for 0-24 hr period,n=3; format: ADME, organism-based; design: time < 24 hr, dose 10 mg/kg, route oral; procedure, shortened: as §1
[5] = Maximum concentration in diet-induced obese mouse brain at 10 mg/kg oral administration; n=3; format: ADME, organism-based; design: dose 10 mg/kg, route oral; procedure, shortened: as §1
[6] = Half-life after oral administration; format: ADME, organism-based, Canis lupus familiaris; conditions: dog, in vivo
[7] = Half-life after iv administration at a dose 2.5 mg/kg; format: ADME, organism-based, Canis lupus familiaris; design: dose 2.5 mg/kg, route intravenous; conditions: dog, in vivo
Procedure, shortened: (§2)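 Male beagle dogs received a single intravenous bolus of 2.5 mg/kg. Plasma was sampled to derive half-life, Cmax, plasma clearance and AUC0-∞. Values are mean ± SEM.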

[8] = target: Adrenergic receptor alpha-1 (Homo sapiens) (UniProt P35348+P25100+P35368); assay: Non-selective inhibition against adrenergic-alpha-1 receptor at 10 uM; format: protein assay
[9] = target: Dopamine receptor (Homo sapiens) (UniProt P14416+P35462+P21918+P21917+P21728); assay: Non-selective inhibition against dopamine receptor at 10 uM; format: protein assay
[10] = Bioavailability after oral administration; format: ADME, organism-based, Canis lupus familiaris; conditions: dog, in vivo, read-out: Activity
[11] = Drug concentration in brain 1 hr after final dose of 10 mg/kg, administered orally; format: ADME, organism-based; design: dose 10 mg/kg, route oral; conditions: mouse, po, read-out: Activity
Procedure, shortened: (§3)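 Diet-induced obese mice were dosed orally at 10 or 30 mg/kg b.i.d. for 13 days. Body weight was expressed as % change from vehicle controls. Plasma (μg/mL) and brain (μg/g) drug levels were measured 1 h after the final dose. Values are mean ± SEM, n = 3.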

[12] = Drug concentration in plasma 1 hr after final dose of 10 mg/kg administered orally; format: ADME, organism-based; design: dose 10 mg/kg, route oral; conditions: mouse, po, read-out: Activity; procedure, shortened: as §3
[13] = Drug concentration in plasma 1 hr after final dose of 30 mg/kg administered orally; format: ADME, organism-based; design: dose 30 mg/kg, route oral; conditions: mouse, po, read-out: Activity; procedure, shortened: as §3
[14] = Plasma concentration after intravenous infusion at a dose of 8 mg/kg/30 min; format: ADME, organism-based, Canis lupus familiaris; design: route intravenous; conditions: dog, read-out: Activity
[15] = Plasma concentration after intravenous infusion at a dose of 26 mg/kg/30 min; format: ADME, organism-based, Canis lupus familiaris; design: route intravenous; conditions: dog, read-out: Activity
[16] = Plasma concentration after intravenous infusion at a dose of 80 mg/kg measured after approximately 12 min; format: ADME, organism-based, Canis lupus familiaris; design: dose 80 mg/kg, route intravenous; conditions: dog, read-out: Activity
[17] = Plasma area under curve after oafter iv administration at a dose 2.5 mg/kg; format: ADME, organism-based, Canis lupus familiaris; design: dose 2.5 mg/kg, route intravenous; conditions: dog, in vivo; procedure, shortened: as §2
[18] = target: Voltage-gated inwardly rectifying potassium channel KCNH2 (Homo sapiens, UniProt Q12809); assay: Inhibition of human potassium channel HERG
[19] = Plasma clearance after iv administration at a dose 2.5 mg/kg; format: ADME, organism-based, Canis lupus familiaris; design: dose 2.5 mg/kg, route intravenous; conditions: dog, read-out: Clp (converted); procedure, shortened: as §2
[20] = Concentration in diet-induced obese mouse brain 12 h after 10 mg/kg oral administration; format: ADME, organism-based; design: dose 10 mg/kg, route oral; conditions: read-out: C12h; procedure, shortened: as §1
[21] = Peak plasma concentration after oral administration; format: ADME, organism-based, Canis lupus familiaris; design: route oral; conditions: dog
[22] = Peak plasma concentration after iv administration at a dose 2.5 mg/kg; format: ADME, organism-based, Canis lupus familiaris; design: dose 2.5 mg/kg, route intravenous; conditions: dog; procedure, shortened: as §2
Mus musculus [23] = assay: Drug concentration in brain 1 hr after final dose of 10 mg/kg, administered orally; conditions: po
Mus musculus [24] = assay: Percent change in body weight after oral administration at a dose of 10 mg/kg b.i.d. as compare to vehicle (1% Tween-80 in water) observed for 13 days
Mus musculus [25] = assay: Percent change in body weight after oral administration at a dose of 30 mg/kg b.i.d. as compare to vehicle (1% Tween-80 in water) observed for 13 days
Mus musculus [26] = assay: Percent change in body weight after oral administration at a dose of 30 mg/kg b.i.d. as compare to vehicle (1% Tween-80 in water) observed for 28 days
Mus musculus [27] = assay: Percent change in body weight after oral administration at a dose of 10 mg/kg b.i.d. as compare to vehicle (1% Tween-80 in water) observed for 28 days
[28] = Brain area under concentration curve after peroral administration in lean mouse at a dose of 10 mg/kg; format: ADME, organism-based; design: dose 10 mg/kg, route oral; conditions: in vivo, po
[29] = Plasma area concentration under curve after peroral administration in lean mouse at a dose of 10 mg/kg; format: ADME, organism-based; design: dose 10 mg/kg, route oral; conditions: po
Procedure, shortened: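 Single oral dose of 10 mg/kg given to lean mice. Plasma exposure is expressed as AUC, and brain AUC was measured alongside it. Interanimal variability was below 25% for all values.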

[30] = Plasma concentration at the end of the first infusion in dog cardiovascular assay; value is in between 1.36-1.43; format: ADME, Canis lupus familiaris; conditions: iv
[31] = Plasma concentration at the end of the first infusion in dog cardiovascular assay; value is in between 2.75-2.93; format: ADME, Canis lupus familiaris; conditions: iv
[32] = Plasma area under concentration curve after peroral administration in lean mouse at a dose of 10 mg/kg; format: ADME, organism-based; design: dose 10 mg/kg, route oral; conditions: po

T1 sequence (Q99705 whole entry): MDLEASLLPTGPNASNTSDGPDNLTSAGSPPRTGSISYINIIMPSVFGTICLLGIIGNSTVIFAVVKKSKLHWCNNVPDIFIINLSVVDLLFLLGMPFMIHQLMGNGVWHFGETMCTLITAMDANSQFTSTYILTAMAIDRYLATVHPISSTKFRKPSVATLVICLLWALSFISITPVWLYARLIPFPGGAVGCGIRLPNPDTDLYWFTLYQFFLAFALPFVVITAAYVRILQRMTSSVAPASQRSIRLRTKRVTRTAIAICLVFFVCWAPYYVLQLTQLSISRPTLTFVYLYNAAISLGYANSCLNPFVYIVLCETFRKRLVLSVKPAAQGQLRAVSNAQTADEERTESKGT
Chain of Voltage-gated inwardly rectifying potassium channel KCNH2 (Q12809 whole entry): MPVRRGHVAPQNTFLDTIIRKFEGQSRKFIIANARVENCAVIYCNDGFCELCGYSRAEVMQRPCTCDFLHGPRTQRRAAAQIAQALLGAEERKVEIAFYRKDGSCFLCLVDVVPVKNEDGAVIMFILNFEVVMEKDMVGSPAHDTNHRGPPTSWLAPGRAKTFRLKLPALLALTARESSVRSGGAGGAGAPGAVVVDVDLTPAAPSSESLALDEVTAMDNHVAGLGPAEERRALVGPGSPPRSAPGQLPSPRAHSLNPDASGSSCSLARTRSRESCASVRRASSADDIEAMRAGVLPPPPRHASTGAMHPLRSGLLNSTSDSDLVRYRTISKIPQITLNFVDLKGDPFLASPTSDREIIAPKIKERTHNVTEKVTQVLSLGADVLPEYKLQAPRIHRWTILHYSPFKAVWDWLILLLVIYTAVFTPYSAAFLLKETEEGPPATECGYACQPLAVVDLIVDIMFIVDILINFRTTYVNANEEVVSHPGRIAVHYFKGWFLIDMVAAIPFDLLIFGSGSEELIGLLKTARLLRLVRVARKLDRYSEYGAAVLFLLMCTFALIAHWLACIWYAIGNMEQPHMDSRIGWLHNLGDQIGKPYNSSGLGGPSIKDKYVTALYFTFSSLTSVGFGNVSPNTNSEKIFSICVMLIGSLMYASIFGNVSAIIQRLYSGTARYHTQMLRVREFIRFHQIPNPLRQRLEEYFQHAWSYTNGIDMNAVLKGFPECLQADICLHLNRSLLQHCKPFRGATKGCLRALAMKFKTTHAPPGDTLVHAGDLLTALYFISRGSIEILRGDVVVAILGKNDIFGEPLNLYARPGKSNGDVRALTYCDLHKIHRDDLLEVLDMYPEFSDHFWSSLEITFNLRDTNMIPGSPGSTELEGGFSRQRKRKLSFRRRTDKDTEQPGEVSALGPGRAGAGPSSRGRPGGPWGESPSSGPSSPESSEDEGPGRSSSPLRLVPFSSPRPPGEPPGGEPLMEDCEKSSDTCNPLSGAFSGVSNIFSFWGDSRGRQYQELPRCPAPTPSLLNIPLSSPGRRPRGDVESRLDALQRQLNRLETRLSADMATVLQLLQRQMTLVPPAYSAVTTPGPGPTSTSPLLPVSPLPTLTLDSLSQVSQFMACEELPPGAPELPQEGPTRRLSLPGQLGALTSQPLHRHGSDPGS

Compound: O=c1cc(NC2CCN(Cc3ccc4ncoc4c3)CC2)c2cc(Cl)ccc2o1
IC50 [1]: 0.461 µM
IC50 [2]: 0.075 µM

Compound: O=c1cc(NC2CCN(Cc3ccc4sccc4c3)CC2)c2cc(Cl)ccc2o1
IC50 [1]: 0.189 µM
IC50 [2]: 0.006 µM

Compound: O=c1cc(NC2CCN(C/C=C/c3ccccc3)CC2)c2ccccc2o1
IC50 [1]: 1.04 µM
IC50 [2]: 0.191 µM

Compound: O=c1cc(NC2CCN(Cc3ccc4ocnc4c3)CC2)c2cc(Cl)ccc2o1
IC50 [1]: 0.163 µM
AUC [3]: 0 µg·h/g
IC50 [2]: 0.003 µM

Compound: CC(C)(C)c1ccc(CN2CCC(/N=c3\cc(O)oc4ccc(Cl)cc34)CC2)cc1
IC50 [1]: > 10 µM

Compound: O=c1cc(NC2CCN(C/C=C/c3ccccc3)CC2)c2cc(Cl)ccc2o1
IC50 [1]: 0.211 µM
AUC [28]: 2.6 µg·h/g
AUC [29]: 1.92 µg·h/mL
IC50 [2]: 0.009 µM

Compound: O=c1cc(NC2CCN(Cc3ccc4c(c3)OC(F)(F)O4)CC2)c2cc(Cl)ccc2o1
IC50 [1]: 0.581 µM
IC50 [2]: 0.019 µM

Compound: Cn1ccc2ccc(CN3CCC(/N=c4\cc(O)oc5ccc(Cl)cc45)CC3)cc21
IC50 [1]: 0.162 µM
IC50 [2]: 0.06 µM

Compound: O=c1cc(NC2CCN(Cc3ccc4ccccc4c3)CC2)c2cc(Cl)ccc2o1
IC50 [1]: 0.092 µM
IC50 [2]: 0.021 µM

Now those with a lower IC50 [1], led by results:

IC50 [1]: 0.041 µM
AUC [3]: 0.449 µg·h/g
AUC at 24 h [4]: 0.621 µg·h/mL
Cmax [5]: 294 ng/g
IC50 [2]: 0.027 µM
Compound: O=c1cc(NC2CCN(Cc3ccc4c(c3)CCO4)CC2)c2cc(Cl)ccc2o1

IC50 [1]: 0.028 µM
IC50 [2]: 0.024 µM
Compound: O=c1cc(NC2CCN(Cc3ccc4cc[nH]c4c3)CC2)c2cc(Cl)ccc2o1

IC50 [1]: 0.028 µM
AUC at 24 h [4]: 6.35 µg·h/mL
Cmax [5]: 454 ng/g
half-life [6]: 4.4 h
half-life [7]: 3.9 h
IC50 [2]: 0.002 µM
inhibition [8]: 75% and 69%
inhibition [9]: 60%
bioavailability [10]: 48%
concentration at 1 h [11]: 2210 ng/g
concentration at 1 h [12]: 2 µg/mL
concentration at 1 h [13]: 6.01 µg/mL
concentration at 0.5 h [14]: 3.33 µg/mL
concentration at 0.5 h [15]: 11.8 µg/mL
concentration at 0.2 h [16]: 19.9 µg/mL
AUC [17]: 2.66 µg·h/mL
clearance [19]: 0.95 L/h/kg
concentration at 12 h [20]: 175 ng/g
Cmax [21]: 0.2 µg/mL
Cmax [22]: 1.6 µg/mL
concentration at 1 h (Mus musculus [23]): 6460 ng/g
Compound: O=c1cc(NC2CCN(Cc3ccc4c(c3)OCO4)CC2)c2cc(Cl)ccc2o1
IC50 [18]: 2.25 µM
% change (Mus musculus [24]): -6.9%
% change (Mus musculus [25]): -18.2%
% change (Mus musculus [26]): -31%
% change (Mus musculus [27]): -16%

IC50 [1]: 0.063 µM
AUC [3]: 1.18 µg·h/g
AUC at 24 h [4]: 2.87 µg·h/mL
Cmax [5]: 182 ng/g
IC50 [2]: 0.007 µM
concentration at 12 h [20]: 18 ng/g
Compound: O=c1cc(NC2CCN(Cc3ccc4[nH]ccc4c3)CC2)c2cc(Cl)ccc2o1

IC50 [1]: 0.011 µM
Compound: COc1ccc2oc(O)c/c(=N\C3CCN(Cc4ccc5c(c4)OCO5)CC3)c2c1
Activity [30]: 2.84 µg/mL
Activity [31]: 2.84 µg/mL

IC50 [1]: 0.044 µM
AUC [28]: 0.43 µg·h/g
AUC [32]: 0.98 µg·h/mL
IC50 [2]: 0.004 µM
Compound: COc1ccc2oc(O)c/c(=N\C3CCN(C/C=C/c4ccccc4)CC3)c2c1
